# Data taken from ChEMBL document CHEMBL5257039, “Modulation of AMPA Receptor Gating by the Anticonvulsant Drug, Perampanel” (ACS Med Chem Lett, 2019).
# The source made the active and inactive calls. No cut-off for these calls is given here.
# Experiments:
# Assay type in all cases: cell-based
# Glutamate receptor 3 [1] = biological target: T1, Glutamate receptor 3 (Homo sapiens, UniProt P42263); assay: Blockade of whole cell current in GluA3i-G (unknown origin) transfected in HEK293 cells assessed as fractional occupancy at level O3 by measuring ratio at -60 mV in presence of glutamate at 1 uM by whole cell patch clamp assay (RVB = 0.44 +/- 0.14); details: filed as negative allosteric modulator
# T1 sequence (P42263 whole entry): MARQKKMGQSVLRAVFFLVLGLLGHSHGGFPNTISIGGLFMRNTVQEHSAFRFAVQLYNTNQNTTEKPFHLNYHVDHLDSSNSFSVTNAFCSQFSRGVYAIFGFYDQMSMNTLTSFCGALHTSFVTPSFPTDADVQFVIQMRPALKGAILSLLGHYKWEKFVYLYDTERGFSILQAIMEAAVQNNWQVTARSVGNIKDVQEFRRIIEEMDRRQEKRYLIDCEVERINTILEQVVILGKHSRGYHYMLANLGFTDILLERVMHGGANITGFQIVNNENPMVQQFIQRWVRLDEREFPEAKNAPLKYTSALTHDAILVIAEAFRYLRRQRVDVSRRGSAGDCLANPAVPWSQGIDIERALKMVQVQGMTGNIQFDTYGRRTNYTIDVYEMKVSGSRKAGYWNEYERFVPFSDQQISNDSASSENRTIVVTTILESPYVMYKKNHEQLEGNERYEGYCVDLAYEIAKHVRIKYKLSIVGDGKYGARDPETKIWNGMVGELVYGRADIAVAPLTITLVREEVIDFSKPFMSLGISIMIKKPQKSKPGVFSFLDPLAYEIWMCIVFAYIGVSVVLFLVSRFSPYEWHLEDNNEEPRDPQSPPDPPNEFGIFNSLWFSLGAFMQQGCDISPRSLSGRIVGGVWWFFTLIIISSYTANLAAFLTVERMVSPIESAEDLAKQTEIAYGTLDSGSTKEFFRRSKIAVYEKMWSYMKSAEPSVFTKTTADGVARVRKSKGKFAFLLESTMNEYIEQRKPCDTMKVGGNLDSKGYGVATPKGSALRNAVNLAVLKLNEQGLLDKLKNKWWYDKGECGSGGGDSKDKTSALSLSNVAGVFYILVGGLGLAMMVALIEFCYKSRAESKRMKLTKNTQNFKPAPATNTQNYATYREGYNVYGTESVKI
# In short: (§1)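 Single homomeric GluA3i-G channels (flip, G at R/G editing site) were recorded cell-attached for 10–45 min in 5 mM L-glutamate plus 150–200 μM cyclothiazide to block desensitization. Inhibitor at 1 or 2 μM was coapplied with glutamate, and analysis used the steady-state segment. Amplitudes were fitted to closed and O1–O4 conductance levels. Fractional occupancy per level is reported as mean ± SD over 2–3 patches.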
# Glutamate receptor 3 [2] = biological target: T1, Glutamate receptor 3; assay: Blockade of whole cell current in GluA3i-G (unknown origin) transfected in HEK293 cells assessed as fractional occupancy at level O1 by measuring ratio at -60 mV in presence of glutamate at 1 uM by whole cell patch clamp assay (RVB = 0.16 +/- 0.059); details: filed as negative allosteric modulator; in short: as §1
# Glutamate receptor 3 [3] = biological target: T1, Glutamate receptor 3; assay: Blockade of whole cell current in GluA3i-G (unknown origin) transfected in HEK293 cells assessed as fractional occupancy at level O1 by measuring ratio at -60 mV in presence of glutamate at 2 uM by whole cell patch clamp assay (RVB = 0.16 +/- 0.059); details: filed as negative allosteric modulator; in short: as §1
# Glutamate receptor 3 [4] = biological target: T1, Glutamate receptor 3; assay: Blockade of whole cell current in GluA3i-G (unknown origin) transfected in HEK293 cells assessed as opening of conductance level O4 measured at -60 mV in presence of glutamate at 2 uM by whole cell patch clamp assay; in short: as §1
# Glutamate receptor 3 [5] = biological target: T1, Glutamate receptor 3; assay: Blockade of whole cell current in GluA3i-G (unknown origin) transfected in HEK293 cells assessed as opening of conductance level O3 measured at -60 mV in presence of glutamate at 1 uM by whole cell patch clamp assay; in short: as §1
# Glutamate receptor 3 [6] = biological target: T1, Glutamate receptor 3; assay: Blockade of whole cell current in GluA3i-G (unknown origin) transfected in HEK293 cells assessed as opening of conductance level O3 measured at -60 mV in presence of glutamate at 2 uM by whole cell patch clamp assay; in short: as §1
# Glutamate receptor 3 [7] = biological target: T1, Glutamate receptor 3; assay: Blockade of whole cell current in GluA3i-G (unknown origin) transfected in HEK293 cells assessed as fractional occupancy at level O2 by measuring ratio at -60 mV in presence of glutamate at 1 uM by whole cell patch clamp assay (RVB = 0.23 +/- 0.051); details: filed as negative allosteric modulator; in short: as §1
# Glutamate receptor 3 [8] = biological target: T1, Glutamate receptor 3; assay: Blockade of whole cell current in GluA3i-G (unknown origin) transfected in HEK293 cells assessed as fractional occupancy at level O4 by measuring ratio at -60 mV in presence of glutamate at 1 uM by whole cell patch clamp assay (RVB = 0.14 +/- 0.050); details: filed as negative allosteric modulator; in short: as §1
# Glutamate receptor 3 [9] = biological target: T1, Glutamate receptor 3; assay: Blockade of whole cell current in GluA3i-G (unknown origin) transfected in HEK293 cells assessed as opening of conductance level O1 measured at -60 mV in presence of glutamate at 2 uM by whole cell patch clamp assay; details: filed as negative allosteric modulator; in short: as §1
# Glutamate receptor 3 [10] = biological target: T1, Glutamate receptor 3; assay: Blockade of whole cell current in GluA3i-G (unknown origin) transfected in HEK293 cells assessed as opening of conductance level O2 measured at -60 mV in presence of glutamate at 2 uM by whole cell patch clamp assay; details: filed as negative allosteric modulator; in short: as §1
# Glutamate receptor 3 [11] = biological target: T1, Glutamate receptor 3; assay: Blockade of whole cell current in GluA3i-G (unknown origin) transfected in HEK293 cells measured at -60 mV in presence of glutamate by whole cell patch clamp assay
# In short: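 Whole-cell GluA3 currents were recorded at Vh −60 mV. Glutamate was applied first, then coapplied with inhibitor. Steady-state responses were normalized to currents in 5 mM glutamate in each of 19 cells, with 3–10 cells per concentration. The concentration–effect curve was fitted assuming simple inhibition.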
# Glutamate receptor 3 [12] = biological target: T1, Glutamate receptor 3; assay: Blockade of whole cell current in GluA3i-G (unknown origin) transfected in HEK293 cells assessed as fractional occupancy at level O3 by measuring ratio at -60 mV in presence of glutamate at 2 uM by whole cell patch clamp assay (RVB = 0.44 +/- 0.14); details: filed as negative allosteric modulator; in short: as §1
# Glutamate receptor 3 [13] = biological target: T1, Glutamate receptor 3; assay: Blockade of whole cell current in GluA3i-G (unknown origin) transfected in HEK293 cells assessed as opening of conductance level O2 measured at -60 mV in presence of glutamate at 1 uM by whole cell patch clamp assay; details: filed as negative allosteric modulator; in short: as §1
# Glutamate receptor 3 [14] = biological target: T1, Glutamate receptor 3; assay: Blockade of whole cell current in GluA3i-G (unknown origin) transfected in HEK293 cells assessed as opening of conductance level O1 measured at -60 mV in presence of glutamate at 1 uM by whole cell patch clamp assay; details: filed as negative allosteric modulator; in short: as §1
# Glutamate receptor 3 [15] = biological target: T1, Glutamate receptor 3; assay: Blockade of whole cell current in GluA3i-G (unknown origin) transfected in HEK293 cells assessed as opening of conductance level O4 measured at -60 mV in presence of glutamate at 1 uM by whole cell patch clamp assay; in short: as §1
# Glutamate receptor 3 [16] = biological target: T1, Glutamate receptor 3; assay: Blockade of whole cell current in GluA3i-G (unknown origin) transfected in HEK293 cells assessed as fractional occupancy at level O2 by measuring ratio at -60 mV in presence of glutamate at 2 uM by whole cell patch clamp assay (RVB = 0.23 +/- 0.051); details: filed as negative allosteric modulator; in short: as §1
# Glutamate receptor 3 [17] = biological target: T1, Glutamate receptor 3; assay: Blockade of whole cell current in GluA3i-G (unknown origin) transfected in HEK293 cells assessed as fractional occupancy at level C by measuring ratio at -60 mV in presence of glutamate at 1 uM by whole cell patch clamp assay (RVB = 0.037 +/- 0.010); details: filed as negative allosteric modulator; in short: as §1
# Glutamate receptor 3 [18] = biological target: T1, Glutamate receptor 3; assay: Blockade of whole cell current in GluA3i-G (unknown origin) transfected in HEK293 cells assessed as fractional occupancy at level C by measuring ratio at -60 mV in presence of glutamate at 2 uM by whole cell patch clamp assay (RVB = 0.037 +/- 0.010); details: filed as negative allosteric modulator; in short: as §1
smiles,measurement,setting,value
N#Cc1ccccc1-c1cc(-c2ccccn2)cn(-c2ccccc2)c1=O [PERAMPANEL],Ratio,Glutamate receptor 3 [1],0.13
same,Ratio,Glutamate receptor 3 [2],0.3
same,Ratio,Glutamate receptor 3 [3],0.49
same,Activity,Glutamate receptor 3 [4],inactive
same,Activity,Glutamate receptor 3 [5],inactive
same,Activity,Glutamate receptor 3 [6],inactive
same,Ratio,Glutamate receptor 3 [7],0.53
same,Ratio,Glutamate receptor 3 [8],0.001
same,Activity,Glutamate receptor 3 [9],Active
same,Activity,Glutamate receptor 3 [10],Active
same,IC50,Glutamate receptor 3 [11],2100 nM
same,Ratio,Glutamate receptor 3 [12],0.015
same,Activity,Glutamate receptor 3 [13],Active
same,Activity,Glutamate receptor 3 [14],Active
same,Activity,Glutamate receptor 3 [15],inactive
same,Ratio,Glutamate receptor 3 [16],0.25
same,Ratio,Glutamate receptor 3 [17],0.078
same,Ratio,Glutamate receptor 3 [18],0.23
